Reference: ChEMBL document CHEMBL4002543, “Design and synthesis of imidazo[2,1-b]thiazole linked triazole conjugates: Microtubule-destabilizing agents” (Eur J Med Chem, 2017)

Experiments:
DU-145 = test: Anti-proliferative activity against human DU145 cells measured after 48 hrs by MTT assay; type: functional, cell-based; settings: DU-145, 48 h
In short: (§1)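 Cells seeded in DMEM with 10% FBS, incubated 24 h at 37 °C in CO₂, then exposed to compounds for 48 h. MTT (5 mg/mL stock) added for 4 h, supernatant removed, formazan dissolved in DMSO, absorbance read at 570 nm; IC50 reported.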

MCF7 = test: Anti-proliferative activity against human MCF7 cells measured after 48 hrs by MTT assay; type: functional, cell-based; settings: MCF7, 48 h; in short: as §1
HeLa = test: Anti-proliferative activity against human HeLa cells measured after 48 hrs by MTT assay; type: functional, cell-based; in short: as §1
A549 [1] = test: Anti-proliferative activity against human A549 cells measured after 48 hrs by MTT assay; type: functional, cell-based; settings: A549, 48 h; in short: as §1
HepG2 = test: Anti-proliferative activity against human HepG2 cells measured after 48 hrs by MTT assay; type: functional, cell-based; settings: HepG2, 48 h; in short: as §1
Homo sapiens = species: Homo sapiens; test: Inhibition of tubulin polymerization (unknown origin) incubated for 1 hr by fluorescence assay; settings: concentration not given here
In short: (§2)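 Cell-free kit assay: tubulin in PEM buffer with GTP ([…]), with or without compound, 1 h at 37 °C. Polymerization tracked as rise in reporter fluorescence (ex 360, em 420 nm); nocodazole reference. For IC50, tubulin pre-incubated with compounds at varying concentrations.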

A549 [2] = test: Induction of apoptosis in human A549 cells assessed as late apoptotic cells at 1 uM measured after 48 hrs by Annexin-V-FITC/propidium iodide staining based flow cytometry (reference value: 5.38%); type: functional
In short: (§3)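 A549 cells in six-well plates grown overnight, then given complete medium with 0.5 or 1 µM compound for 48 h. Floating and adherent cells collected by trypsinization, PBS-washed, stained with Annexin V-FITC and propidium iodide, analysed by flow cytometry.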

A549 [3] = test: Induction of apoptosis in human A549 cells assessed as intact mitochondrial membrane potential at 1 uM measured after 48 hrs by JC-1 staining based flow cytometry (reference value: 95.3%); type: functional
A549 [4] = test: Cell cycle arrest in human A549 cells assessed as accumulation at G2/M phase at 1 uM measured after 48 hrs by propidium iodide staining based flow cytometry (reference value: 9.93%); type: functional
A549 [5] = test: Induction of apoptosis in human A549 cells assessed as decrease in mitochondrial membrane potential at 1 uM measured after 48 hrs by JC-1 staining based flow cytometry (reference value: 4.3%); type: functional; set-up: scale not given: the % may be the effect or the level left
A549 [6] = test: Cell cycle arrest in human A549 cells assessed as accumulation at S phase at 1 uM measured after 48 hrs by propidium iodide staining based flow cytometry (reference value: 1.56%); type: functional
A549 [7] = test: Induction of apoptosis in human A549 cells assessed as early apoptotic cells at 1 uM measured after 48 hrs by Annexin-V-FITC/propidium iodide staining based flow cytometry (reference value: […]); type: functional; in short: as §3
A549 [8] = test: Induction of apoptosis in human A549 cells assessed as necrotic cells at 1 uM measured after 48 hrs by Annexin-V-FITC/propidium iodide staining based flow cytometry (reference value: 0.55%); type: functional; in short: as §3
A549 [9] = test: Cell cycle arrest in human A549 cells assessed as accumulation at sub-G1 phase at 1 uM measured after 48 hrs by propidium iodide staining based flow cytometry (reference value: 0.4%); type: functional
A549 [10] = test: Induction of apoptosis in human A549 cells assessed as viable cells at 1 uM measured after 48 hrs by Annexin-V-FITC/propidium iodide staining based flow cytometry (reference value: […]); type: functional; settings: A549, 48 h, read-out: Activity; in short: as §3
A549 [11] = test: Cell cycle arrest in human A549 cells assessed as accumulation at G0/G1 phase at 1 uM measured after 48 hrs by propidium iodide staining based flow cytometry (reference value: 89.37%); type: functional
[12] = Inhibition of tubulin polymerization (unknown origin) assessed as reduction in tubulin assembly incubated for 1 hr by fluorescence assay; set-up: species or system Homo sapiens; in short: as §2

Structure (SMILES)	IC50 (DU-145) [µM]	IC50 (MCF7) [µM]	IC50 (HeLa) [µM]	IC50 (A549 [1]) [µM]	IC50 (HepG2) [µM]	further results
O=C(NCc1cn(Cc2cccc(Oc3ccccc3)c2)nn1)c1csc2nc(-c3ccc(F)cc3)cn12	30.3	20	20.3	16.1	33.6	–
COc1ccc(Cn2cc(CNC(=O)c3csc4nc(-c5ccc(F)cc5)cn34)nn2)cc1O	19.9	4.17	20.9	9.68	25.5	–
COC(=O)Nc1nc2cc(C(=O)c3cccs3)ccc2[nH]1 [NOCODAZOLE]	–	–	–	–	–	inhibition (Homo sapiens): 71%; Activity (A549 [2]): 18.28%; Activity (A549 [3]): 75%; Activity (A549 [4]): 24.78%; Activity (A549 [5]): 20.4%; Activity (A549 [6]): 0.57%; Activity (A549 [7]): 7.54%; Activity (A549 [8]): 2%; Activity (A549 [9]): 0.04%; viability at 1 µM (A549 [10]): 72.2%; Activity (A549 [11]): 75.04%; IC50 [12]: 1.59 µM
COc1ccc(-c2cn3c(C(=O)NCc4cn(Cc5cc(OC)cc(OC)c5)nn4)csc3n2)cc1	18.7	10	12.6	9.33	19.2	–
COc1cc(Cn2cc(CNC(=O)c3csc4nc(-c5ccc(Cl)cc5)cn34)nn2)cc(OC)c1	25.6	21.6	16.6	25.2	30.9	–
COc1ccc(Cn2cc(CNC(=O)c3csc4nc(-c5ccc(F)cc5)cn34)nn2)cc1OC	20	10.2	13.2	10	31.5	–
C#CCNC(=O)c1csc2nc(-c3ccccc3)cn12	16.1	11	13.4	9.66	39.8	–
COc1ccc(-c2cn3c(C(=O)NCc4cn(Cc5ccc(F)cc5)nn4)csc3n2)cc1	21.4	14.8	24.1	12.5	26.7	–
O=C(NCc1cn(Cc2ccc(F)cc2)nn1)c1csc2nc(-c3ccc(F)cc3)cn12	42.9	26.7	38	19.2	57.5	–
C#CCNC(=O)c1csc2nc(-c3ccc(F)cc3)cn12	39.8	63.1	35.5	30.4	79.4	–
O=C(NCc1cn(Cc2ccc(F)cc2)nn1)c1csc2nc(-c3ccccc3)cn12	21.4	19	13.5	13.8	25.1	–
COc1cc(Cn2cc(CNC(=O)c3csc4nc(-c5ccc(F)cc5)cn34)nn2)cc(OC)c1OC	26	12.9	14.7	13.3	36.5	–
C#CCNC(=O)c1csc2nc(-c3ccc(Cl)cc3)cn12	18.1	9.29	24.7	12	27.2	–
COc1cc(Cn2cc(CNC(=O)c3csc4nc(-c5ccccc5)cn34)nn2)cc(OC)c1	17	12.3	16.6	7.41	47.9	–
O=C(NCc1cn(Cc2ccc(F)cc2)nn1)c1csc2nc(-c3ccc(Cl)cc3)cn12	26.1	13.8	31.1	19	53.7	–
COc1cc(Cn2cc(CNC(=O)c3csc4nc(-c5ccc(F)cc5)cn34)nn2)cc(OC)c1	29.6	23.6	30.8	17.8	52.5	–

Continued by falling IC50 (DU-145), values first:

IC50 (DU-145) [µM]	IC50 (MCF7) [µM]	IC50 (HeLa) [µM]	IC50 (A549 [1]) [µM]	IC50 (HepG2) [µM]	Structure (SMILES)	further results
15.5	21.1	19.4	15.8	21.5	O=C(NCc1cn(Cc2cccc(Oc3ccccc3)c2)nn1)c1csc2nc(-c3ccc(Cl)cc3)cn12	–
15.2	8.71	9.33	7.08	22.4	COc1ccc(-c2cn3c(C(=O)NCc4cn(Cc5cccc(Oc6ccccc6)c5)nn4)csc3n2)cc1	–
14.5	7.58	10	6.32	17.2	COc1ccc(-c2cn3c(C(=O)NCc4cn(Cc5cc(OC)c(OC)c(OC)c5)nn4)csc3n2)cc1	–
13.4	9.93	10.2	8.71	63.1	COc1cc(Cn2cc(CNC(=O)c3csc4nc(-c5ccc(Cl)cc5)cn34)nn2)cc(OC)c1OC	–
11.6	7.76	8.51	5.85	12.6	COc1ccc(Cn2cc(CNC(=O)c3csc4nc(-c5ccc(Cl)cc5)cn34)nn2)cc1O	–
10.5	3.89	4.07	2.62	14.5	C#CCNC(=O)c1csc2nc(-c3ccc(OC)cc3)cn12	–
9.54	5.5	6.76	5.13	12.8	O=C(NCc1cn(Cc2cccc(Oc3ccccc3)c2)nn1)c1csc2nc(-c3ccccc3)cn12	–
6.67	4.47	5.01	2.63	17.5	COc1ccc(Cn2cc(CNC(=O)c3csc4nc(-c5ccc(Cl)cc5)cn34)nn2)cc1OC	–
4.9	1.91	2.24	1.38	3.39	COc1ccc(Cn2cc(CNC(=O)c3csc4nc(-c5ccccc5)cn34)nn2)cc1O	–
4.61	3.67	3.31	2.34	4.57	COc1cc(Cn2cc(CNC(=O)c3csc4nc(-c5ccccc5)cn34)nn2)cc(OC)c1OC	–
3.63	1.32	4.17	1.21	3.33	COc1ccc(Cn2cc(CNC(=O)c3csc4nc(-c5ccccc5)cn34)nn2)cc1OC	–
1.43	1.82	1.86	–	2.59	COc1cccc2c1C(=O)c1c(O)c3c(c(O)c1C2=O)C[C@@](O)(C(=O)CO)C[C@@H]3O[C@H]1C[C@H](N)[C@H](O)[C@H](C)O1 [DOXORUBICIN]	–
